TRPC6 activator: mouse TRPC6 channel activation | 0.13% of 310,000 active | AID 2550 | HEK293-TRPC6 membrane potential dye fluorescence; active compounds read high | B-score at 10 µM;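 active = B-score of the integrated fluorescence ratio above library mean plus 3 SD, and starting fluorescence ratio within library mean plus 5 SD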;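 note: higher score means more depolarization so channel activation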
Target sequence (Q61143 whole entry, looked up): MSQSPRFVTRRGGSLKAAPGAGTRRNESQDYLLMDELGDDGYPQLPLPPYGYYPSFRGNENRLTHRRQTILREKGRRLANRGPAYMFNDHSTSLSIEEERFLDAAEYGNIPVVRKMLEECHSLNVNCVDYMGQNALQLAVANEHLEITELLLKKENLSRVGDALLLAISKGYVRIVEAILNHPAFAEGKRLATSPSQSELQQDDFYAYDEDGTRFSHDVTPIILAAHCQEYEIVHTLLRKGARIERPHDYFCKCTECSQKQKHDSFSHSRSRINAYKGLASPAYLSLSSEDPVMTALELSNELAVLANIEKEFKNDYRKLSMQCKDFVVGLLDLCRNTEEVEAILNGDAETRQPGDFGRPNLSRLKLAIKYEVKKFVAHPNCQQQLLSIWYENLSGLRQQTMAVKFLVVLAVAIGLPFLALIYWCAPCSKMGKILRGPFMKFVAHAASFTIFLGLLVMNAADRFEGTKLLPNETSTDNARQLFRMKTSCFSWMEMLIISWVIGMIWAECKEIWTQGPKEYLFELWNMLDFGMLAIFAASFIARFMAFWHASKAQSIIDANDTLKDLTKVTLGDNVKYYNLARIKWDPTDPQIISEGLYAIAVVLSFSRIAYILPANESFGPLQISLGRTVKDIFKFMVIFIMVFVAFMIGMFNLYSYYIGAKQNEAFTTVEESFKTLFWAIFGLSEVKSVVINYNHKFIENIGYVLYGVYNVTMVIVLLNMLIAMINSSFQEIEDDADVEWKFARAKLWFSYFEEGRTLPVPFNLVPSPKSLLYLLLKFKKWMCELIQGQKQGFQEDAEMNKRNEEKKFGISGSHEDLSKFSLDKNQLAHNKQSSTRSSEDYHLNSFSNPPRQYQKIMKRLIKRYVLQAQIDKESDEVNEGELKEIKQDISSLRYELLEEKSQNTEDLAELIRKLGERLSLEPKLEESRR
TRPC4 block: blocks the mouse TRPC4 cation channel; 0.39% of 300,000 active; HEK293 TRPC4beta/mu-opioid, DAMGO-evoked Fluo4 calcium flux; active compounds read low; B-score at 10 µM; AID 2247; Q9QUQ5;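 active = B-score over 3 SD under the library average, no early fluorescence shift, positive overall ratio signal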
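Assay system: Stable TRPC4beta/mu-opioid receptor HEK293 cells | Reagent: DAMGO in two steps, submaximal then maximal | Compound dosing: Single concentration per test compound | Signal: Fluo4 Ca2+ flux fluorescence | Evaluation: Per-well B score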
TRPC6 inh: mouse TRPC6 channel inhibition; Q61143; HEK293-TRPC6, membrane potential dye, ACh-evoked depolarization; active compounds read low; B-score at 10 µM; 1.1% of 310,000 active;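 active = B-score under library mean minus 3 SD, initial fluorescence not abnormally high, positive integrated signal ratio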;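 note: B-score derived from integrated fluorescence ratio over the kinetic read; more negative B-score means stronger inhibition of depolarization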
TRPC4 agonist: activators of mouse TRPC4 channel | Q9QUQ5 | HEK293 TRPC4beta/mu-opioid, Fluo4 calcium fluorescence; active compounds read high | B-score at 10 µM | 0.49% of 310,000 active;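 active = B-score above 5 SD of library B-scores, and initial fluorescence ratio not above library mean plus 5 SD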;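 note: positive B-score marks a calcium rise read as TRPC4 activation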
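Assay system – TRPC4beta and mu-opioid receptor HEK293 stable cells · Measured by – Fluo4 fluorescence, kinetic · Schedule – dye loading 45 min room temperature, 110 s kinetic read · Read-out – B-scored integrated calcium fluorescence ratio · Controls – buffer and maximal DAMGO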
TRPC4 PAM: TRPC4 (mouse) allosteric potentiation; HEK293 TRPC4beta/mu-opioid, DAMGO EC20, Fluo-4 Ca2+ flux; active compounds read high; 0.42% of 310,000 active; Q9QUQ5; B-score at 10 µM;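 active = B-score of calcium response area above 5 SD of library B-scores, with initial fluorescence ratio within 5 SD of library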;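 note: B-score of integrated fluorescence ratio over time as area under calcium response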
The depositor's hits bear a star; i = inactive; · = not tested or not shown. Hits are enriched below; roughly 2.3% of the tested compounds scored in any of these assays.

SMILES	TRPC6 activator	TRPC4 block	TRPC6 inh	TRPC4 agonist	TRPC4 PAM
CCOCCCNCc1cn(-c2ccc(F)cc2F)nc1-c1ccccc1C	i	i	i	77*	i
Oc1ccccc1CN1CCCC(N2CCN(c3cccc(C(F)(F)F)c3)CC2)C1 (stereo not drawn)	i	i	i	i	i
O=C(O)c1cccc(N2C(=O)C3C4C=CC(C4=C(c4ccccc4)c4ccccc4)C3C2=O)c1 (stereo not drawn)	i	i	i	i	i
Cc1nc(N2CCN(C(=O)c3cccs3)CC2)c2c3c(sc2n1)CCCC3	i	i	i	i	i
CCCc1ccc2oc(C(=O)N3CCN(CC(=O)NC(C)C)CC3)c(C)c2c1	i	i	i	i	i
Cc1nc(Cl)c2c(n1)N(CC(N)=O)C(=O)CO2	i	i	i	i	i
Cc1cc(C)c(S(=O)(=O)Nc2cccc(S(=O)(=O)N3CCOCC3)c2)c(C)c1	i	i	i	i	i
O=[N+]([O-])c1cc(Cl)ccc1N1CCN(c2ccccc2O)CC1	i	i	i	i	12*
CN1CCN(CCC(=O)N2c3ccccc3Sc3ccc(Cl)cc32)CC1	i	i	i	i	i
Cc1ccc(OCCCNC2CCCC2)cc1	i	i	i	i	i
Nc1cc(N2CCCCC2)c([N+](=O)[O-])cc1Cl	i	-6*	i	i	i
C=CCc1ccccc1OCC(O)CN1CCN(c2ccccc2OC)CC1 (stereo not drawn)	i	-6*	i	i	i
CC1C(=O)N(Cc2ccccc2F)c2ccccc2N1C(=O)c1c(F)cccc1F (stereo not drawn)	i	i	i	i	10*
CC1CC(C)CN(c2nc3c(c(=O)n(C)c(=O)n3C)n2CCSc2ncccn2)C1 (stereo not drawn)	i	i	i	i	i
COc1cc(-c2noc(C)c2-c2ccc(N(C)C)nc2)cc(OC)c1OC	i	i	i	66*	i
Cc1cc(OCCCn2ccnc2)cc(C)c1Cl	i	i	i	104*	i
COc1cccc(OCCOCCNCCO)c1	i	i	i	89*	i
O=C(Nc1ccc(F)cc1F)c1ccco1	i	i	i	70*	i
O=C(c1ccc2[nH]c(=O)c(=O)[nH]c2c1)N1CCc2ccccc2C1	i	i	i	i	i
O=[N+]([O-])c1cccc(-c2nnc(-c3ccccc3)o2)c1	i	i	i	i	i
CN1CCCC(OC(=O)c2ccccc2Br)C1 (stereo not drawn)	i	i	i	i	10*
CCN1CCN(c2cc(N3CCN(C(=O)c4ccco4)CC3)c3c4c(onc24)-c2ccccc2C3=O)CC1	i	i	-5.88*	i	i
Cc1ccccc1C(=O)Nc1c(C(=O)N(CCN(C)C)Cc2ccco2)oc2ccccc12	i	-6*	i	45*	i
O=C(NCCCN1CCOCC1)C1CCN(S(=O)(=O)c2c(Cl)cccc2Cl)CC1	i	i	i	i	15*
CCOC(=O)C1CCN(C(=O)CCc2nnc3ccc(N4CCN(C)CC4)nn23)CC1	i	i	i	i	i
SMILES	TRPC6 activator	TRPC4 block	TRPC6 inh	TRPC4 agonist	TRPC4 PAM
O=C1CC2(CCN(C(=O)c3ccccc3[N+](=O)[O-])CC2)Oc2ccccc21	i	i	i	i	i
Cc1ccc(S(=O)(=O)N2CCN(c3cc4c(cc3[N+](=O)[O-])n(C)c(=O)n4C)CC2)cc1	i	i	i	i	15*
COc1ccc(CNCCc2ccc([N+](=O)[O-])cc2)c(OC)c1OC	i	i	i	81*	i
CN(C)c1ccc(-c2sc(Nc3ccccc3)n[n+]2-c2ccc(F)cc2)cc1	i	i	i	222*	i
Cc1ccc(-n2c(SCc3cc(=O)n4ccsc4n3)nnc2-c2cccnc2)c(C)c1	i	-7*	i	i	i
CC(C)Cc1ccc(C(C)C(=O)Nc2ccc(O)cc2)cc1 (stereo not drawn)	i	i	i	52*	i
c1ccn2cc(C34CC5CC(CC(C5)C3)C4)nc2c1	i	-7*	i	i	i
CCC(C)NCCC(=O)Nc1ccc(Cl)c(S(=O)(=O)Nc2ccc(Cl)cc2)c1 (stereo not drawn)	i	i	i	i	11*
COc1cccc(OCc2cc(C(=O)N3CCC(c4ccncc4)CC3)no2)c1	i	i	i	i	i
COc1ccc(/C=N/Nc2cc(C)nc3ccc(OC)cc23)c(OC)c1	i	i	-5.39*	i	i
CC(C)CCNCC(O)CON=C1c2ccccc2-c2ccccc21 (stereo not drawn)	i	i	i	66*	i
COc1ccc(C(CNC(=O)c2oc3ccc(Cl)cc3c2C)N2CCCCC2)cc1 (stereo not drawn)	i	-5*	i	i	i
CN(C)CCCN(C(=O)CCOc1ccccc1)c1nc2c(F)cccc2s1	i	i	-5.11*	i	i
COc1c(Cl)cc(Cl)cc1CNCCNCCO	i	i	i	i	11*
C/C(Cl)=C\Cn1c(N2CCCC2)nc2c1c(=O)n(C)c(=O)n2C	i	i	i	i	i
CCOC(=O)C1(Cc2cccc(OC)c2)CCN(Cc2cnc(SC)nc2)CC1	i	-5*	i	i	i
O=C(CSc1nnc(CNC(=O)c2ccco2)o1)Nc1ccccc1C(F)(F)F	i	i	i	i	i
CCOC(=O)c1ccc(N2C(=O)CC(C)(CC)CC2=O)cc1	i	i	i	i	i
Cc1ccc(NC(=O)CN(C)C(=O)Cn2ccsc2=N)cc1	i	i	i	i	i
CC(=O)N1CCN(c2ccc(OC[C@H]3CO[C@](Cn4ccnc4)(c4ccc(Cl)cc4Cl)O3)cc2)CC1	i	i	i	52*	i
CCOc1cc(/C=N/NC(=O)CN2CCCCC2)ccc1OCc1ccc(Cl)cc1	i	i	i	i	i
Cc1ccc(-n2cc(CNC(C)c3cnn(C)c3C)c(-c3ccc(F)cc3)n2)cc1 (stereo not drawn)	i	i	i	184*	i
COc1cc(-c2noc(C)c2-c2ccc3[nH]ccc3c2)cc(OC)c1OC	i	i	i	i	i
COc1ccc(Nc2cc(C)c3c(O)cccc3n2)cc1	i	-5*	i	i	i
CCOC(=O)c1c(NC(=O)C2CCCCC2C(=O)O)sc2c1CCCCC2 (stereo not drawn)	i	-7*	i	i	i

Screening results from PubChem.
